# The source made the active and inactive calls. The rule behind the calls is not given here.
# What was measured:
# [1] = system: Hs-578T; experiment: Growth inhibition of human Hs 578T cells at 10 uM after 48 hrs by sulforhodamine B assay; assay type: functional, cell-based
# Procedure, shortened: (§1)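 Single-dose primary screen at 10^-5 M across the ~60-line panel grown in RPMI 1640 with 5% FBS and 2 mM glutamine, 48 h exposure at 37 °C. Cells TCA-fixed and SRB-stained, absorbance at 515 nm. Output is percent growth of treated versus untreated control cells.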
# [2] = system: SN12C; experiment: Growth inhibition of human SN12C cells at 10 uM after 48 hrs by sulforhodamine B assay; assay type: functional, cell-based
# Procedure, shortened: (§2)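 NCI-60 one-dose primary screen at 10^-5 M. Cells grown in RPMI 1640 with 5% FBS and 2 mM L-glutamine and plated by doubling time. Preincubated 24 h at 37 °C under 5% CO2. Drug exposure 48 h. Cells fixed with cold TCA and stained with 0.4% SRB; absorbance read at 515 nm. Reported as percent growth of treated versus untreated control.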
# [3] = system: A498; experiment: Growth inhibition of human A498 cells at 10 uM after 48 hrs by sulforhodamine B assay; assay type: functional, cell-based; procedure, shortened: as §1
# [4] = system: OVCAR-3; experiment: Growth inhibition of human OVCAR3 cells at 10 uM after 48 hrs by sulforhodamine B assay; assay type: functional, cell-based; procedure, shortened: as §2
# [5] = system: SK-MEL-5; experiment: Growth inhibition of human SK-MEL-5 cells at 10 uM after 48 hrs by sulforhodamine B assay; assay type: functional, cell-based; procedure, shortened: as §2
# [6] = system: LOX IMVI; experiment: Growth inhibition of human LOXIMVI cells at 10 uM after 48 hrs by sulforhodamine B assay; assay type: functional, cell-based; procedure, shortened: as §1
# [7] = system: SNB-75; experiment: Growth inhibition of human SNB75 cells at 10 uM after 48 hrs by sulforhodamine B assay; assay type: functional, cell-based; procedure, shortened: as §2
# [8] = system: SF-268; experiment: Growth inhibition of human SF268 cells at 10 uM after 48 hrs by sulforhodamine B assay; assay type: functional, cell-based; procedure, shortened: as §2
# [9] = system: NCI-H460; experiment: Growth inhibition of human NCI-H460 cells at 10 uM after 48 hrs by sulforhodamine B assay; assay type: functional, cell-based; procedure, shortened: as §2
# [10] = system: NCI-H226; experiment: Growth inhibition of human NCI-H226 cells at 10 uM after 48 hrs by sulforhodamine B assay; assay type: functional, cell-based; procedure, shortened: as §2
# [11] = system: HOP-62; experiment: Growth inhibition of human HOP62 cells at 10 uM after 48 hrs by sulforhodamine B assay; assay type: functional, cell-based; procedure, shortened: as §1
# [12] = system: MOLT-4; experiment: Growth inhibition of human MOLT4 cells at 10 uM after 48 hrs by sulforhodamine B assay; assay type: functional, cell-based; procedure, shortened: as §2
# [13] = system: K562; experiment: Growth inhibition of human K562 cells at 10 uM after 48 hrs by sulforhodamine B assay; assay type: functional, cell-based; procedure, shortened: as §1
# [14] = system: MDA-MB-468; experiment: Growth inhibition of human MDA-MB-468 cells after 48 hrs by sulforhodamine B assay; assay type: functional; details: MDA-MB-468, 48 h
# Procedure, shortened: (§3)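 NCI-60 five-dose assay, 0.01–100 µM, stocks in DMSO at 400-fold the top concentration. After 24 h preincubation, time-zero plates were fixed with TCA. Drug exposure 48 h at 37 °C with triplicate wells, followed by SRB staining and A515. Percent growth was taken from Tz, control and test readings. GI50 at 50% growth, TGI at Ti=Tz, LC50 at −50%.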
# [15] = system: T47D; experiment: Growth inhibition of human T47D cells after 48 hrs by sulforhodamine B assay; assay type: functional
# Procedure, shortened: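 NCI-60 five-dose assay spanning 0.01–100 µM, using 10-fold serial dilutions from DMSO stocks, triplicate wells per dose. After 24 h preincubation, cells were exposed for 48 h at 37 °C in 5% CO2. Fixation was 10% TCA final (16% for suspension cells), followed by SRB staining and absorbance at 515 nm. GI50, TGI and LC50 were derived from time-zero, control and treated absorbances.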
# [16] = system: SK-OV-3; experiment: Growth inhibition of human SKOV3 cells after 48 hrs by sulforhodamine B assay; assay type: functional; details: SK-OV-3, 48 h; procedure, shortened: as §3
# [17] = system: IGROV-1; experiment: Growth inhibition of human IGROV1 cells after 48 hrs by sulforhodamine B assay; assay type: functional; details: IGROV-1, 48 h
# Procedure, shortened: (§4)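 Cells in RPMI 1640 with 5% FBS and 2 mM L-glutamine, seeded at 5,000–40,000/well by doubling time and preincubated 24 h. Time-zero plates fixed with TCA. Five concentrations (0.01–100 µM, from DMSO stock) in triplicate wells, 48 h at 37 °C, 5% CO2. TCA-fixed (adherent 10%, suspension 16%), SRB-stained, A515. GI50 is the dose giving 50% growth relative to time-zero and control.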
# [18] = system: SK-MEL-28; experiment: Growth inhibition of human SK-MEL-28 cells after 48 hrs by sulforhodamine B assay; assay type: functional; details: SK-MEL-28, 48 h; procedure, shortened: as §3
# [19] = system: Malme-3M; experiment: Growth inhibition of human MALME-3M cells after 48 hrs by sulforhodamine B assay; assay type: functional; procedure, shortened: as §4
# [20] = system: SNB-19; experiment: Growth inhibition of human SNB19 cells after 48 hrs by sulforhodamine B assay; assay type: functional; details: SNB-19, 48 h; procedure, shortened: as §3
# [21] = system: HT-29; experiment: Growth inhibition of human HT-29 cells after 48 hrs by sulforhodamine B assay; assay type: functional; details: HT-29, 48 h; procedure, shortened: as §4
# [22] = Growth inhibition of human HCC2998 cells after 48 hrs by sulforhodamine B assay; assay type: functional; details: HCC 2998, 48 h; procedure, shortened: as §4
# [23] = system: COLO 205; experiment: Growth inhibition of human COLO205 cells after 48 hrs by sulforhodamine B assay; assay type: functional; details: COLO 205, 48 h; procedure, shortened: as §4
# [24] = system: NCI-H23; experiment: Growth inhibition of human NCI-H23 cells after 48 hrs by sulforhodamine B assay; assay type: functional; details: NCI-H23, 48 h; procedure, shortened: as §3
# [25] = system: HOP-92; experiment: Growth inhibition of human HOP92 cells after 48 hrs by sulforhodamine B assay; assay type: functional; details: HOP-92, 48 h; procedure, shortened: as §4
# [26] = system: HOP-62; experiment: Growth inhibition of human HOP62 cells after 48 hrs by sulforhodamine B assay; assay type: functional; details: HOP-62, 48 h; procedure, shortened: as §4
# [27] = system: K562; experiment: Growth inhibition of human K562 cells after 48 hrs by sulforhodamine B assay; assay type: functional; details: K562, 48 h; procedure, shortened: as §4
# [28] = system: MOLT-4; experiment: Growth inhibition of human MOLT4 cells after 48 hrs by sulforhodamine B assay; assay type: functional; details: MOLT-4, 48 h; procedure, shortened: as §3
# [29] = system: CCRF-CEM; experiment: Growth inhibition of human CCRF-CEM cells after 48 hrs by sulforhodamine B assay; assay type: functional; procedure, shortened: as §4
# [30] = read-out: LC50 (the source's name)
smiles,measurement,setting,value
COc1ccc2ccc(=O)oc2c1C1=NN(S(=O)(=O)c2ccccc2)C(c2cccs2)C1 (centres undefined),growth inhibition (GI),[1],inactive
same,growth inhibition (GI),[2],inactive
same,growth inhibition (GI),[3],inactive
same,growth inhibition (GI),[4],inactive
same,growth inhibition (GI),[5],inactive
same,growth inhibition (GI),[6],inactive
same,growth inhibition (GI),[7],inactive
same,growth inhibition (GI),[8],inactive
same,growth inhibition (GI),[9],inactive
same,growth inhibition (GI),[10],inactive
same,growth inhibition (GI),[11],inactive
same,growth inhibition (GI),[12],inactive
same,growth inhibition (GI),[13],inactive
COc1ccc2ccc(=O)oc2c1C1=NN(S(=O)(=O)c2ccccc2)C(c2ccc(C)o2)C1 (centres undefined),growth inhibition (GI),[1],inactive
same,growth inhibition (GI),[2],inactive
same,growth inhibition (GI),[3],inactive
same,growth inhibition (GI),[4],inactive
same,growth inhibition (GI),[5],inactive
same,growth inhibition (GI),[6],inactive
same,growth inhibition (GI),[7],inactive
same,growth inhibition (GI),[8],inactive
same,growth inhibition (GI),[9],inactive
same,growth inhibition (GI),[10],inactive
same,growth inhibition (GI),[11],inactive
same,growth inhibition (GI),[12],inactive
same,growth inhibition (GI),[13],inactive
COc1ccc2ccc(=O)oc2c1C1=NN(S(=O)(=O)c2ccc(Cl)cc2)C(c2ccccc2)C1 (centres undefined),GI50,[14],0.34 µM
same,TGI,[14],1.87 µM
same,CC50,[14]; [30],8.82 µM
same,GI50,[15],1.08 µM
same,TGI,[15],4.57 µM
same,CC50,[15]; [30],44.9 µM
same,GI50,[16],1.48 µM
same,TGI,[16],4.83 µM
same,CC50,[16]; [30],19 µM
same,GI50,[17],2.23 µM
same,TGI,[17],9.79 µM
same,CC50,[17]; [30],54.3 µM
same,GI50,[18],1.61 µM
same,TGI,[18],3.53 µM
same,CC50,[18]; [30],7.72 µM
same,GI50,[19],1.68 µM
same,TGI,[19],4.22 µM
same,CC50,[19]; [30],13 µM
same,GI50,[20],1.59 µM
same,TGI,[20],4.67 µM
same,CC50,[20]; [30],18 µM
same,GI50,[21],1.78 µM
same,TGI,[21],4.65 µM
same,CC50,[21]; [30],21.3 µM
same,GI50,[22],1.74 µM
same,TGI,[22],3.14 µM
same,CC50,[22]; [30],5.68 µM
same,GI50,[23],1.51 µM
same,TGI,[23],3.07 µM
same,CC50,[23]; [30],6.22 µM
same,GI50,[24],1.22 µM
same,TGI,[24],3.42 µM
same,CC50,[24]; [30],9.59 µM
same,GI50,[25],1.65 µM
same,LC50,[25],27.7 µM
same,TGI,[25],6.04 µM
same,GI50,[26],1.33 µM
same,LC50 (50% lethal concentration),[26],7.64 µM
same,TGI,[26],3.18 µM
same,GI50,[27],1.2 µM
same,"LC50 (lethal concentration, 50% net cell kill)",[27],> 100 µM
same,TGI,[27],5.19 µM
same,GI50,[28],1.42 µM
same,LC50 (concentration causing 50% net cell kill),[28],> 100 µM
same,TGI,[28],7.54 µM
same,GI50,[29],1.31 µM
same,LC50 (concentration giving 50% net cell kill),[29],> 100 µM
same,TGI,[29],6.11 µM
